According to ChEMBL document CHEMBL1131493, “Inhibitors of farnesyl protein transferase. 4-Amido, 4-carbamoyl, and 4-carboxamido derivatives of 1-(8-chloro-6,11-dihydro-5H-benzo[5,6]- cyclohepta[1,2-b]pyridin-11-yl)piperazine and 1-(3-bromo-8-chloro-6,11- dihydro-5H-benzo[5,6]cyclohepta[1,2-b]pyridin-11-yl)piperazine” (J Med Chem, 1998):

Experiments:
Mus musculus [1] = test: In vivo antitumor efficacy after peroral dose of 25 mg/kg in mice expressed as duration for which compound was present above IC50; assay type: ADME, organism-based; design: dose 25 mg/kg, route oral; conditions: po
Outline: (§1)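 Serum pharmacokinetics in nude mice or cynomolgus monkeys after oral (po) or iv dosing. Compounds were given as hydrochloride salts in 20% HPβCD unless otherwise noted. Other formulations were the hydrochloride salt in saline, the micronized free base in 20% HPβCD or corn oil (po) with saline for iv, or the hydrochloride salt in 0.4% methyl cellulose (po).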

[2] = molecular target: geranylgeranyltransferase type-I (Rattus norvegicus, UniProt P53610+Q04631); test: Inhibition of rat Geranylgeranyl transferase (GGPT); assay type: protein-complex assay
[3] = In vivo antitumor efficacy in nude mice by injecting a dose of 25 mg/kg iv and serum half-life was determined; assay type: ADME, organism-based; design: dose 25 mg/kg, route intravenous; conditions: mouse; outline: as §1
[4] = molecular target: T1, Protein farnesyltransferase (Homo sapiens, UniProt P49354+P49356); test: In vitro inhibition of farnesyltransferase farnesylation of the H-ras oncogene; assay type: protein-complex assay
[5] = In vivo antitumor efficacy in nude mice 0-24 hr after peroral dose of 25 mg/kg expressed as Area under the curve; assay type: ADME, organism-based; design: time < 24 hr, dose 25 mg/kg, route oral; conditions: nude, mouse, po; outline: as §1
[6] = Oral bioavailability in mouse (nude) (dose of 25 mg/kg); assay type: ADME, organism-based; conditions: in vivo; outline: as §1
[7] = (§2) Maximal plasma concentration in nude mice after 25 mg/kg oral dose; assay type: ADME, organism-based; design: dose 25 mg/kg, route oral; conditions: mouse; outline: as §1
[8] = molecular target: T1, Protein farnesyltransferase; test: Inhibition of Farnesyltransferase from Ras-CVLS or Ras-CVLL in Cos-7 monkey kidney cells; assay type: cell-based, Chlorocebus aethiops
[9] = In vivo antitumor efficacy in nude mice by injecting a dose of 25 mg/kg, as HCl salt in saline solution, iv and the total drug exposure was determined. (0-24hr); assay type: ADME, organism-based; design: time < 24 hr, dose 25 mg/kg, route intravenous; conditions: mouse
[10] = In vivo antitumor efficacy in nude mice 0-24 hr after intravenous dose of 25 mg/kg expressed as Area under the curve; assay type: ADME, organism-based; design: time < 24 hr, dose 25 mg/kg, route intravenous; conditions: mouse; outline: as §1
[11] = In vivo antitumor efficacy in nude mice 0-24 hr after iperoral dose of 25 mg/kg expressed as Area under the curve; assay type: ADME, organism-based; design: time < 24 hr, dose 25 mg/kg; conditions: mouse, po; outline: as §1
[12] = In vivo antitumor efficacy in nude mice by injecting a dose of 25 mg/kg, as HCl salt in saline solution, iv and the serum half-life was determined; assay type: ADME, organism-based; design: dose 25 mg/kg, route intravenous; conditions: mouse
[13] = In vivo antitumor efficacy after peroral dose of 25 mg/kg expressed as duration for which compound was present above IC50; assay type: ADME, organism-based; design: dose 25 mg/kg, route oral; conditions: po; outline: as §1
[14] = Oral bioavailability in mouse (nude) (dose 25 mg/kg i.v.); assay type: ADME, organism-based; conditions: in vivo
Mus musculus [15] = test: In vivo antitumor efficacy in nude mice by injecting a dose of 25 mg/kg, as HCl salt in saline solution, perorally and the duration of action was reported; assay type: ADME, organism-based; design: dose 25 mg/kg, route oral; conditions: po
[16] = as §2; assay type: ADME, organism-based; design: dose 25 mg/kg, route oral; conditions: mouse; remark: listed apart in the source
[17] = In vivo antitumor efficacy in nude mice by injecting a dose of 25 mg/kg, as HCl salt in saline solution, perorally and the total drug exposure was determined (0-24hr); assay type: ADME, organism-based; design: time < 24 hr, dose 25 mg/kg, route oral; conditions: mouse, po
[18] = In vivo antitumor efficacy in nude mice after peroral dose of 25 mg/kg expressed as Area under the curve; assay type: ADME, organism-based; design: dose 25 mg/kg, route oral; conditions: mouse, po; outline: as §1
[19] = In vivo antitumor efficacy peroral dose of 25 mg/kg expressed as duration for which compound was present above IC50; assay type: ADME, organism-based; design: dose 25 mg/kg, route oral; conditions: po; outline: as §1

IC50 [2]	Structure (SMILES)	IC50 [4]	Cmax [7]	IC50 [8]	other results
–	CC(C)(C(=O)N1CCN(C2c3ccc(Cl)cc3CCc3cc(Br)cnc32)CC1)c1ccc[n+]([O-])c1 (stereo unspecified)	0.38 µM	11 µM	2.2 µM	Time above IC50 (Mus musculus [1]): 4 h; half-life [3]: 36 min; AUC at 24 h [5]: 11700 ng·h/mL; bioavailability [6]: 47%; AUC at 24 h [10]: 25000 ng·h/mL
–	O=C(Cc1cc[n+]([O-])cc1)N1CCN([C@@H]2c3ccc(Cl)cc3CCc3cccnc32)CC1	1.2 µM	3 µM	–	AUC at 24 h [11]: 6000 ng·h/mL; half-life [12]: 66 min; Time above IC50 [13]: 2 h; bioavailability [6]: 53%; AUC at 24 h [10]: 11300 ng·h/mL
–	CN1CCC(CC(=O)N2CCN(C3c4ccc(Cl)cc4CCc4c(Cl)ccnc43)CC2)CC1 (stereo unspecified)	0.45 µM	–	5.7 µM	–
> 40 µM	O=C(CN1C(=O)c2ccccc2C1=O)N1CCN(C2c3ccc(Cl)cc3CCc3cccnc32)CC1 (stereo unspecified)	–	–	–	–
> 34 µM	CC(=O)N1CCC(CC(=O)N2CCN(C3c4ccc(Cl)cc4CCc4cc(Br)cnc43)CC2)CC1 (stereo unspecified)	0.102 µM	–	0.59 µM	bioavailability [14]: 28.8%; half-life [12]: 22.2 min; Time above IC50 (Mus musculus [15]): 2 h; Cmax [16]: 3 µM; AUC at 24 h [9]: 9510 ng·h/mL; AUC at 24 h [17]: 2740 ng·h/mL
> 38 µM	CN1CCC(CC(=O)N2CCN([C@H]3c4ccc(Cl)cc4CCc4cc(Br)cnc43)CC2)CC1	–	–	–	–
–	COCC[C@H]1CN(C2c3ccc(Cl)cc3CCc3cc(Br)cnc32)CCN1C(=O)Cc1cc[n+]([O-])cc1 (stereo partly specified)	0.034 µM	9 µM	< 0.25 µM	Time above IC50 (Mus musculus [1]): 7 h; AUC at 24 h [5]: 19900 ng·h/mL
–	O=C(Cc1cc[n+]([O-])cc1)N1CCN([C@H]2c3ccc(Cl)cc3CCc3cccnc32)CC1	0.49 µM	10 µM	5 µM	Time above IC50 (Mus musculus [1]): 4 h; half-life [3]: 48 min; AUC at 24 h [5]: 15500 ng·h/mL; bioavailability [6]: 72%; AUC at 24 h [9]: 21500 ng·h/mL
–	CC(=O)N1CCC(CC(=O)N2CCN(C3c4ccc(Cl)cc4CCc4cccnc43)CC2)CC1 (stereo unspecified)	0.87 µM	–	2.7 µM	–
> 50 µM	O=C(/C=C/c1cccnc1)N1CCN(C2c3ccc(Cl)cc3CCc3cccnc32)CC1 (stereo unspecified)	2.6 µM	–	–	–
> 33 µM	N[C@@H](CO)C(=O)N1CCC(CC(=O)N2CCN(C3c4ccc(Cl)cc4CCc4cc(Br)cnc43)CC2)CC1 (stereo partly specified)	0.104 µM	–	1.05 µM	–
> 46 µM	O=C(Nc1ccccn1)N1CCN(C2c3ccc(Cl)cc3CCc3cccnc32)CC1 (stereo unspecified)	–	–	1.3 µM	–
–	O=C(Oc1ccc[n+]([O-])c1)N1CCN(C2c3ccc(Cl)cc3CCc3cc(Br)cnc32)CC1 (stereo unspecified)	0.28 µM	–	6 µM	–
–	COCC[C@H]1CN(C2c3ccc(Cl)cc3CCc3cc(Br)cnc32)CCN1C(=O)CC1CCN(C(N)=O)CC1 (stereo partly specified)	0.092 µM	–	1.7 µM	–
–	CN1CCCC(CC(=O)N2CCN(C3c4ccc(Cl)cc4CCc4cccnc43)CC2)C1 (stereo unspecified)	1.19 µM	–	2.4 µM	–
–	O=C(Oc1cccnc1)N1CCN(C2c3ccc(Cl)cc3CCc3cccnc32)CC1 (stereo unspecified)	0.5 µM	–	3 µM	–
> 38 µM	O=C(CC1CCNCC1)N1CCN(C2c3ccc(Cl)cc3CCc3cc(Br)cnc32)CC1 (stereo unspecified)	0.072 µM	–	0.17 µM	bioavailability [14]: 65%; half-life [12]: 120 min; Time above IC50 (Mus musculus [15]): 24 h; Cmax [16]: 3 µM; AUC at 24 h [9]: 27200 ng·h/mL; AUC at 24 h [17]: 17600 ng·h/mL

Structure (SMILES)	IC50 [2]	IC50 [4]	Cmax [7]	IC50 [8]	other results
CCCC[C@H]1CN(C2c3ccc(Cl)cc3CCc3cc(Br)cnc32)CCN1C(=O)Cc1cc[n+]([O-])cc1 (stereo partly specified)	> 34.2 µM	0.06 µM	11.5 µM	0.63 µM	Time above IC50 (Mus musculus [1]): 7 h; half-life [3]: 120 min; AUC at 24 h [5]: 43200 ng·h/mL; bioavailability [6]: 47%; AUC at 24 h [9]: 91400 ng·h/mL
CN(C)c1ccc(CC(=O)N2CCN(C3c4ccc(Cl)cc4CCc4cccnc43)CC2)cc1 (stereo unspecified)	42 µM	–	–	–	–
O=C(Cc1ccncc1)N1CCN(C2c3ccc(Cl)cc3CCc3cc(Br)cnc32)CC1 (stereo unspecified)	> 39 µM	0.012 µM	0.9 µM	0.38 µM	half-life [3]: 44.4 min; AUC at 24 h [5]: 1100 ng·h/mL; AUC [18]: 1100 ng·h/mL; bioavailability [6]: 20.8%; Time above IC50 [19]: 6 h
